Calls of active or inactive are those of the source. The rule behind the calls is not given here.
How the values were obtained:
U-937 = assay: Induction of cell death in human U937 cells; type: functional, cell-based
BJ [1] = assay: Induction of cell death in human BJ cells expressing TERT, LT, ST and RAS G12V mutant genes cells in presence of MEK inhibitor 2 by trypan blue exclusion method; type: functional, cell-based
[2] = Induction of cell death in human TC32 cells; type: functional, cell-based, TC-32
[3] = Induction of cell death in human MES-SA cells; type: functional, cell-based
SK-ES1 = assay: Induction of cell death in human SK-ES-1 cells; type: functional, cell-based
BJ [4] = assay: Prevention of induction of cell death in human BJ cells expressing TERT, LT, ST and RAS G12V mutant genes cells after 24 hrs in presence of alpha-tocopherol; type: functional, cell-based
Summary of the method: (§1)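 BJ-TERT/LT/ST/RASV12 cells treated 24 h with erastin across roughly 1–2.5 µM, together with DMSO or an antioxidant (α-tocopherol, BHT or β-carotene). Viability read afterwards.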

HT-1080 [5] = assay: Suppression of induction of cell death in human HT1080 cells at […] by Alamar Blue assay in presence of in presence of alpha-tocopherol; type: functional, cell-based
HeLa [6] = assay: Induction of cell death in human HeLa cells; type: functional, cell-based
HT-1080 [7] = assay: Suppression of induction of cell death in human HT1080 cells at […] by Alamar Blue assay in presence of glutathione; type: functional, cell-based
HT-1080 [8] = assay: Induction of cell death in human HT1080 cells in presence of MEK 1/2 inhibitor by trypan blue exclusion method; type: functional, cell-based
BJ [9] = assay: Induction of cell death in human BJ cells expressing TERT, LT, ST and RAS G12V mutant genes cells in presence of MEK 1/2 inhibitor by trypan blue exclusion method; type: functional, cell-based
Summary of the method: (§2)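 BJ-TERT/LT/ST/RASV12 cells were co-treated for 48 h with 1.5 µM erastin plus 20 µM U0126, 10 µM MEK inhibitor I or 50 µM MEK1/2 inhibitor. Viability was measured by automated Trypan blue exclusion of trypsinized cells resuspended in growth medium; n = 2 or 3.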

[10] = target: T1, Mitogen-activated protein kinase; ERK1/ERK2 (Homo sapiens) (UniProt P27361+P28482); assay: Effect on ERK1/2 phosphorylation in human TC71 cells by Western blot; type: cell-based
T1 sequence (P27361 whole entry, looked up): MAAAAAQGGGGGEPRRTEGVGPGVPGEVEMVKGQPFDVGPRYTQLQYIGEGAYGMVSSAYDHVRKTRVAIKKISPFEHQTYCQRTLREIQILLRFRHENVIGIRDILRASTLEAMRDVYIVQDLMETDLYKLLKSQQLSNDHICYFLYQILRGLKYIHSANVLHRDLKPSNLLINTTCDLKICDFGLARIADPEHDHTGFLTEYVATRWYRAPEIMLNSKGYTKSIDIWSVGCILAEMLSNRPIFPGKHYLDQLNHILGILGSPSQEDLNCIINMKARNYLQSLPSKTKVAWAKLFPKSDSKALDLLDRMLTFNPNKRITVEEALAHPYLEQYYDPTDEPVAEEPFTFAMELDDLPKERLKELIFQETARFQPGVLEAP
T1 sequence (P28482 whole entry, looked up): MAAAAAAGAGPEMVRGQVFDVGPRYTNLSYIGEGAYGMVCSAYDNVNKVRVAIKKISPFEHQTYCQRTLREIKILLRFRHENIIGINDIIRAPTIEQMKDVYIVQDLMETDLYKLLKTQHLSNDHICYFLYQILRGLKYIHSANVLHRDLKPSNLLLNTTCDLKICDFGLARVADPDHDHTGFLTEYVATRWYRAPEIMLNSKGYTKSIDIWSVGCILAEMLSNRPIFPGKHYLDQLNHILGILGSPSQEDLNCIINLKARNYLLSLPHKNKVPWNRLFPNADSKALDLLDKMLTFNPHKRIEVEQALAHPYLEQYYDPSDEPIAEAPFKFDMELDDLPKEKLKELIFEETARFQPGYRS
Summary of the method: (§3)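 Washed cells were lysed in pH 7.4 HEPES buffer containing orthovanadate, NaF, pyrophosphate, β-glycerophosphate and protease inhibitors. Lysates were run on SDS-PAGE, transferred to PVDF and blocked 1 h at room temperature. Blots were probed with a multiplex phospho-signalling antibody cocktail and read by infrared fluorescence scanning.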

HT-1080 [11] = assay: Induction of PARP1 cleavage in human HT1080 cells; type: functional, cell-based
Summary of the method: (§4)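 Cells were left untreated or given staurosporine or erastin for 6 or 8 h. Lysates were analysed by western blot for full-length and cleaved PARP1, with actin as loading control.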

SK-N-MC = assay: Induction of cell death in human SK-N-MC cells; type: functional, cell-based
BJ [12] = assay: Induction of cell death in human BJ cells expressing TERT, LT, ST and RAS G12V mutant genes in presence of MEK inhibitor by trypan blue exclusion method; type: functional, cell-based; summary of the method: as §2
C-33-A = assay: Induction of cell death in human C33A cells; type: functional, cell-based
SW982 = assay: Induction of cell death in human SW982 cells; type: functional
SJSA-1 = assay: Induction of cell death in human SJSA1 cells; type: functional, cell-based
[13] = target: T1, Mitogen-activated protein kinase; ERK1/ERK2 (Homo sapiens); assay: Effect on ERK1/2 phosphorylation in human HL60 cells by Western blot; type: cell-based; details: HL-60; summary of the method: as §3
SVR = assay: Induction of cell death in human SVR cells; type: functional, cell-based
HCT-116 = assay: Induction of cell death in human HCT116 cells; type: functional
BJ [14] = assay: Induction of cell death in human BJ cells expressing TERT, LT, ST and RAS G12V mutant genes in presence of U0126 by trypan blue exclusion method; type: functional, cell-based; summary of the method: as §2
[15] = Induction of cell death in human MX2 cells; type: functional, cell-based
[16] = target: T1, Mitogen-activated protein kinase; ERK1/ERK2 (Homo sapiens); assay: Effect on ERK1/2 phosphorylation in human SKES1 cells by Western blot; type: cell-based; summary of the method: as §3
BJ [17] = assay: Induction of PARP1 cleavage in human BJ cells expressing TERT, LT, ST and RAS G12V mutant genes cells after 14 hrs; type: functional, cell-based
Summary of the method: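 BJ-TERT/LT/ST/RASV12 cells (3 × 10^6 per dish) were incubated overnight at 37 °C, 5% CO2, then given erastin for 6–26 h. Untreated cells and staurosporine (6 h) or camptothecin (18 h) served as comparators. Full-length and cleaved PARP1 were detected by western blot.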

HT-1080 [18] = assay: Induction of cell death in human HT1080 cells in presence of U0126 by trypan blue exclusion method; type: functional, cell-based
BJ [19] = assay: Induction of cell death in human BJ cells expressing TERT, LT, ST and RAS G12V mutant genes cells in presence of PD-98059 by trypan blue exclusion method; type: functional, cell-based
BJ [20] = assay: Induction of cell death in human BJ cells expressing TERT, LT, ST and RAS G12V mutant genes cells at 9 uM; type: functional, cell-based
HT-1080 [21] = assay: Induction of cell death in human HT1080 cells in presence of MEK inhibitor by trypan blue exclusion method; type: functional, cell-based
HL-60 = assay: Induction of cell death in human HL60 cells; type: functional
BJ [22] = assay: Induction of cytochrome c release in mitochondrial fraction of human BJ cell expressing TERT, LT, ST and RAS G12V mutant genes at 20 ug/ml; type: functional, cell-based
Summary of the method: (§5)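 BJ-TERT/LT/ST/RASV12 cells seeded 3 × 10^6 per dish, incubated overnight at 37 °C, 5% CO2, then exposed to erastin 20 µg/ml for 6–26 h. Fractionated on ice by needle lysis: nuclei spun out at 400g, mitochondria pelleted at 10,500g. Cytochrome c detected by western blot in cytosolic and mitochondrial fractions.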

BJ [23] = assay: Prevention of induction of cell death in human BJ cells expressing TERT, LT, ST and RAS G12V mutant genes cells after 24 hrs in presence of butylated hydroxytoluene; type: functional, cell-based; summary of the method: as §1
HeLa [24] = assay: Induction of PARP1 cleavage in human HeLa cells; type: functional, cell-based; summary of the method: as §4
BJ [25] = assay: Induction of cytochrome c release in cytosolic fraction of human BJ cells expressing TERT, LT, ST and RAS G12V mutant genes at 20 ug/ml; type: functional, cell-based; summary of the method: as §5
HT-1080 [26] = assay: Induction of cell death in human HT1080 cells; type: functional, cell-based
BJ [27] = assay: Prevention of induction of cell death in human BJ cells expressing TERT, LT, ST and RAS G12V mutant genes cells after 24 hrs in presence of beta-carotene; type: functional, cell-based; summary of the method: as §1
SW872 = assay: Induction of cell death in human SW872 cells; type: functional
HT-1080 [28] = assay: Induction of cell death in human HT1080 cells in presence of MEK inhibitor 2 by trypan blue exclusion method; type: functional, cell-based
[29] = target: T1, Mitogen-activated protein kinase; ERK1/ERK2 (Homo sapiens); assay: Effect on ERK1/2 phosphorylation in human SW872 cells by Western blot; type: cell-based; summary of the method: as §3

Structure (SMILES): CCOc1ccccc1-n1c(C(C)N2CCN(C(=O)COc3ccc(Cl)cc3)CC2)nc2ccccc2c1=O (stereo not given) [ERASTIN]
- Activity (U-937): 73%
- EC50 (U-937; Homo sapiens, U-937): 10000 nM
- IC50 (BJ [1]): 900 nM
- Activity [2]: 88%
- EC50 ([2]; Homo sapiens, TC-32): 8000 nM
- Activity [3]: 100%
- EC50 ([3]; Homo sapiens, MES-SA): 3000 nM
- Activity (SK-ES1): 96%
- EC50 (SK-ES1; Homo sapiens, SK-ES1): 7000 nM
- Activity (BJ [4]): Active
- Activity (HT-1080 [5]): Active
- Activity (HeLa [6]): 94%
- EC50 (HeLa [6]; Homo sapiens, HeLa): 600 nM
- Activity (HT-1080 [7]): Active
- IC50 (HT-1080 [8]): 6000 nM
- IC50 (BJ [9]): 2000 nM
- Activity [10]: 0.23 a.u.
- Activity (HT-1080 [11]): inactive
- Activity (SK-N-MC): 95%
- EC50 (SK-N-MC; Homo sapiens, SK-N-MC): 10000 nM
- IC50 (BJ [12]): 2600 nM
- Activity (C-33-A): 21%
- EC50 (C-33-A; Homo sapiens, C-33-A): 600 nM
- Activity (SW982): 0%
- Activity (SJSA-1): 100%
- EC50 (SJSA-1; Homo sapiens, SJSA-1): 12000 nM
- Activity [13]: 0.1 a.u.
- Activity (SVR): 20%
- EC50 (SVR; Mus musculus, SVR): 2500 nM
- Activity (HCT-116): 0%
- IC50 (BJ [14]): 31200 nM
- Activity [15]: 71%
- EC50 ([15]; Homo sapiens, MX2): 18000 nM
- Activity [16]: 0.25 a.u.
- Activity (BJ [17]): inactive
- IC50 (HT-1080 [18]): 3400 nM
- IC50 (BJ [19]): 900 nM
- Activity (BJ [20]): Active
- IC50 (HT-1080 [21]): 2500 nM
- Activity (HL-60): 0%
- Activity (BJ [22]): inactive
- Activity (BJ [23]): Active
- Activity (HeLa [24]): inactive
- Activity (BJ [25]): inactive
- Activity (HT-1080 [26]): 98%
- EC50 (HT-1080 [26]; Homo sapiens, HT-1080): 2000 nM
- Activity (BJ [27]): Active
- Activity (SW872): 0%
- IC50 (HT-1080 [28]): 1300 nM
- Activity [29]: 0.12 a.u.
